Data reported in ChEMBL document CHEMBL3785023, “Development and Pharmacological Characterization of Selective Blockers of 2-Arachidonoyl Glycerol Degradation with Efficacy in Rodent Models of Multiple Sclerosis and Pain” (J Med Chem, 2016).
Calls of active or inactive are those of the source. The calls are words filed in the database; no cut-off is given here.

Columns and labels:
[1] = tested on: Heart; assay: Cardiotoxicity in Langendorff-perfused Sprague-Dawley rat heart assessed as time duration of cardiac cycle length at 0.01 uM by ECG analysis (reference value: 238.38 +/- 9.23 milliseconds); type: toxicity, tissue-based
[2] = tested on: Heart; assay: Cardiotoxicity in Langendorff-perfused Sprague-Dawley rat heart assessed as atrioventricular conduction time at 0.001 uM by ECG analysis (reference value: 45.62 +/- 4.49 milliseconds); type: toxicity, tissue-based
[3] = tested on: Heart; assay: Cardiotoxicity in Langendorff-perfused Sprague-Dawley rat heart assessed as atrioventricular conduction time at 0.01 uM by ECG analysis (reference value: 45.62 +/- 4.49 milliseconds); type: toxicity, tissue-based
[4] = tested on: Heart; assay: Cardiotoxicity in Langendorff-perfused Sprague-Dawley rat heart assessed as atrioventricular conduction time at 0.1 uM by ECG analysis (reference value: 45.62 +/- 4.49 milliseconds); type: toxicity, tissue-based
[5] = tested on: Heart; assay: Cardiotoxicity in Langendorff-perfused Sprague-Dawley rat heart assessed as atrioventricular conduction time at 1 uM by ECG analysis (reference value: 45.62 +/- 4.49 milliseconds); type: toxicity, tissue-based
[6] = tested on: Heart; assay: Cardiotoxicity in Langendorff-perfused Sprague-Dawley rat heart assessed as time duration of action potential at 0.001 uM by ECG analysis (reference value: 75.65 +/- 0.87 milliseconds); type: toxicity, tissue-based
[7] = tested on: Heart; assay: Cardiotoxicity in Langendorff-perfused Sprague-Dawley rat heart assessed as time duration of action potential at 0.01 uM by ECG analysis (reference value: 75.65 +/- 0.87 milliseconds); type: toxicity, tissue-based
[8] = tested on: Heart; assay: Cardiotoxicity in Langendorff-perfused Sprague-Dawley rat heart assessed as corrected time duration of action potential at 1 uM by ECG analysis (reference value: 155.26 +/- 2.96 milliseconds); type: toxicity, tissue-based
[9] = molecular target: Cannabinoid receptor 2 (Homo sapiens, UniProt P34972); assay: Displacement of [3H]-CP-55940 from human recombinant CB2 receptor expressed in HEK293 cells after 90 mins; type: cell-based
Chain of Cannabinoid receptor 2 (P34972 whole entry): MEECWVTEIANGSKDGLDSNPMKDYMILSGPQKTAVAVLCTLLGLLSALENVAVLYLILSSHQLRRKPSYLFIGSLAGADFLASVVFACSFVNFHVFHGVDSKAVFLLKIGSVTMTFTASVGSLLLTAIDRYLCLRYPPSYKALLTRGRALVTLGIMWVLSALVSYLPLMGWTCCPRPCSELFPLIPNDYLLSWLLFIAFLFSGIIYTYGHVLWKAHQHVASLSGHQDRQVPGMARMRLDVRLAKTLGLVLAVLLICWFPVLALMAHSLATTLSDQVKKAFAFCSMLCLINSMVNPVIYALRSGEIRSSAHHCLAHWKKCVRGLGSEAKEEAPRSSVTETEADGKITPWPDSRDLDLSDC
Procedure, shortened: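 Membranes from HEK-293 cells stably expressing human CB1 (Bmax 2.9 pmol/mg) or CB2 (Bmax 6.0 pmol/mg) incubated 90 min at 30 °C with [3H]-CP-55,940: 0.4 nM for CB1, 0.53 nM for CB2. Non-specific binding defined with 10 µM WIN 55212-2.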

[10] = molecular target: T1, Monoglyceride lipase (Rattus norvegicus, UniProt Q8R431); assay: Inhibition of MAGL in rat brain membranes preincubated for 20 mins followed by fluorophosphonate-rhodamine addition measured after 30 mins by competitive affinity based proteomic profiling assay; type: cell membranes, Membrane
T1 sequence (Q8R431 whole entry): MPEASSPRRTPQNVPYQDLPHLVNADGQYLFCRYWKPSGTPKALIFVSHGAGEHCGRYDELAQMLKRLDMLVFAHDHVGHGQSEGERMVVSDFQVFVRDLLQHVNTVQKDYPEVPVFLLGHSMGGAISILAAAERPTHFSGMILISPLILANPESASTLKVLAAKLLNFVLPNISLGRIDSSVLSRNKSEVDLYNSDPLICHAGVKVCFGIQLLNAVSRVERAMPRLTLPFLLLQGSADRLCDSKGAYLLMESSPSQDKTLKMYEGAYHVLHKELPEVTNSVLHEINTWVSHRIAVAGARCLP
Procedure, shortened: (§1)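 Rat brain membranes (1 mg/mL) preincubated with 1–1000 nM inhibitor or DMSO for 20 min at 37 °C. FP-rhodamine then added and incubated a further 30 min at 37 °C. Samples run on SDS-PAGE and serine hydrolase bands quantified by in-gel fluorescence.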

[11] = tested on: Salmonella typhimurium; assay: Mutagenicity in Salmonella typhimurium TA98 assessed as increase in number of colonies at 1 uM by Ames test; type: toxicity, organism-based; details: salmonella enterica subsp. enterica serovar typhimurium
[12] = tested on: Heart; assay: Cardiotoxicity in Langendorff-perfused Sprague-Dawley rat heart assessed as heart rate at 0.1 uM by ECG analysis (reference value: 252.78 +/- 9.28 bpm); type: toxicity, tissue-based
[13] = tested on: Mus musculus; assay: Inhibition of demyelination in experimental autoimmune encephalomyelitis C57BL/6J mouse spinal cord at 3 mg/kg, ip by luxol fast blue staining based microscopic analysis; type: functional, organism-based
Procedure, shortened: (§2)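 EAE induced in female C57BL/6J mice with MOG35-55, then 3 mg/kg i.p. daily. AM251 or AM630 (1 mg/kg), where used, given 10 min before each dose. Spinal cord white matter stained with Luxol Fast Blue and demyelinated areas assessed by microscopy.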

[14] = tested on: Mus musculus; assay: Inhibition of demyelination in experimental autoimmune encephalomyelitis C57BL/6J mouse spinal cord at 3 mg/kg, ip administered post CB2 antagonist/inverse agonist AM630 addition by luxol fast blue staining based microscopic analysis; type: functional, organism-based; procedure, shortened: as §2
[15] = tested on: Mus musculus; assay: Reduction of IBA1 positive cells in white matter anterior fasciculus of experimental autoimmune encephalomyelitis C57BL/6J mouse spinal cord at 3 mg/kg, ip administered post CB2 antagonist/inverse agonist AM630 addition by immunofluorescence assay; type: functional, organism-based
Procedure, shortened: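 MOG35-55-immunized female C57BL/6J mice were given 3 mg/kg i.p. daily. AM251 or AM630, each at 1 mg/kg, was given 10 min before each dose. Iba1 immunofluorescence with DAPI was done on spinal cord white matter (anterior fasciculus). Positive cells were counted per optic field. One-way ANOVA with Bonferroni test.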

[16] = molecular target: T2, Monoacylglycerol lipase ABHD6 (Rattus norvegicus) (UniProt Q5XI64); assay: Inhibition of ABHD6 in rat brain membranes up to 500 nM preincubated for 20 mins followed by fluorophosphonate-rhodamine addition measured after 30 mins by competitive affinity based proteomic profiling assay; type: cell membranes; details: Membrane; procedure, shortened: as §1
T2 sequence (whole entry): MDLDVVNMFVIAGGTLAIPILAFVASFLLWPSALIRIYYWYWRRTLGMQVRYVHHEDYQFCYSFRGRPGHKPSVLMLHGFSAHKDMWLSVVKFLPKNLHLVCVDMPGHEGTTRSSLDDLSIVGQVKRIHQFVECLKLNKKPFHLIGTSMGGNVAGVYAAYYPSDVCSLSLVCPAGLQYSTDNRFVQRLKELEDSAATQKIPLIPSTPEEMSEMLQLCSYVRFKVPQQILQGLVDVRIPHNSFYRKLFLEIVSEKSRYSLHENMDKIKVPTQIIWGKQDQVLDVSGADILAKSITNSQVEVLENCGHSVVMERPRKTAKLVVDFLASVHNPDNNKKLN

[17] = molecular target: T3, Lysophosphatidylserine lipase ABHD12 (Rattus norvegicus) (UniProt Q6AYT7); assay: Inhibition of ABHD12 in rat brain membranes up to 500 nM preincubated for 20 mins followed by fluorophosphonate-rhodamine addition measured after 30 mins by competitive affinity based proteomic profiling assay; type: cell membranes; details: Membrane; procedure, shortened: as §1
T3 sequence (whole entry): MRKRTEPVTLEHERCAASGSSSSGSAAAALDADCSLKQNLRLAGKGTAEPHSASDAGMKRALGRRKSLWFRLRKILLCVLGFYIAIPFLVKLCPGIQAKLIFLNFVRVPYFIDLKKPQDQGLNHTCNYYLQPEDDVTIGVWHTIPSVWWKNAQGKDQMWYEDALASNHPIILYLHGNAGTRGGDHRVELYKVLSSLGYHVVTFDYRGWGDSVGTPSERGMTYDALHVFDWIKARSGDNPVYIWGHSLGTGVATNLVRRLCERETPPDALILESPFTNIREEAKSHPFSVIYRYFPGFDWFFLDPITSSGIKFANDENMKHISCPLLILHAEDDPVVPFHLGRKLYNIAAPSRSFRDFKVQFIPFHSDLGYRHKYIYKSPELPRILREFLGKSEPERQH

For O=C1[C@H](c2ccc(F)cc2)[C@@H](c2ccc3c(c2)OCO3)N1C1CCN(C(=O)n2cncn2)CC1 (racemic) [listing 1 of 2 here], the Time [1] was 236.8 ms, the Time [2] was 46.03 ms and the Time [3] was 46.46 ms. It also gave a Time [4] of 46.18 ms, a Time [5] of 46.67 ms and a Time [6] of 76.38 ms. The Time [7] was 76.17 ms, the Time [8] was 156.78 ms and the IC50 [9] was over 10000 nM. For the same compound, the IC50 [10] was 10 nM, the Activity [11] was “Non-toxic” and the Activity [12] was 252.65 bpm.
With O=C1[C@H](c2ccc(F)cc2)[C@@H](c2ccc3c(c2)OCO3)N1C1CCN(C(=O)n2cncn2)CC1 (racemic) [listing 2 of 2 here] the inhibition [13] was “Active”, the inhibition [14] was “inactive” and the Activity [15] was “inactive”. The inhibition [16] was “inactive” and the inhibition [17] was “inactive”.
